For data set [1], the system named is Jurkat and H522 cells. As to the kind of experiment: F26BP measurement in cells. The conditions noted are these: three hours exposure. In kind it is cell-based, human. In short, it runs like this:
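Cells plated at 1×10^5/well, 24 h in RPMI or DMEM (5% CO2, 37°C), then exposed to test compound for 3 h. Cells triturated, washed twice in PBS, dissolved in […] NaOH. F26BP measured by coupled enzyme reaction and normalized to BCA protein. Triplicate or quadruplicate; unpaired two-tailed t-test.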

For data set [2], the system named is Jurkat T cell leukemia cells. The conditions noted are these: previous studies; cited from earlier work.
Data set [3] relates to Jurkat T cell leukemia cells. As to the kind of experiment: Annexin V / propidium iodide flow cytometry. It counts as cell-based, human. The note with it: 20 μM, five hours. For orientation: In flow cytometry, cells or beads pass a laser one at a time.
The target in data set [4] is recombinant human PFKFB3 protein (Homo sapiens, UniProt Q16875). As to the kind of experiment: Recombinant PFKFB3 kinase assay. It counts as biochemical.
A short description of data set [5]: Pharmacokinetic profile after IV administration. The conditions noted are these: plasma. In kind it is in vivo, female C57Bl/6 mice. A digest of the protocol:
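Test compound was given IV to female C57Bl/6 mice, with 8 time points and 3 animals per time point. Plasma was extracted with acetonitrile and analysed by LC-MS/MS on a polar reverse-phase column with a 0.5% formic acid acetonitrile/water mobile phase. Tmax, Cmax, volume of distribution, half-life, clearance, AUCs and MRT were calculated from the concentration–time data.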

The test system of data set [6] is H522 human lung adenocarcinoma cells. Briefly: Cell viability, trypan blue exclusion. The conditions noted are these: NCI-H522, 48 h, read-out: IC50 cytotoxic effects (viability). In kind it is cell-based.
Data set [7] has as its system Jurkat or H522 cells. As to the kind of experiment: 2-[1-14C]-deoxy-D-glucose uptake. In kind it is cell-based, human. The note with it: three hours exposure, Jurkat and H522. In short, it runs like this: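 Jurkat or H522 cells in RPMI 1640 + 10% FCS + 50 μg/ml gentamycin at 100,000/ml, treated immediately with DMSO vehicle or test compound for 3 h. Washed in glucose-free RPMI, 30 min with inhibitor, then 1 h with 14C-2-deoxyglucose (0.1 μCi/μl stock). Ice-cold washes, 0.5% SDS lysis, scintillation counting; counts normalized to BCA protein.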

For data set [8], the system named is Jurkat and H522 cells. As to the kind of experiment: Intracellular ATP bioluminescence assay. It counts as cell-based, human. The note with it: three hours exposure, Jurkat and H522. A digest of the protocol:
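After plating at 1×10^5 cells/well (24 h, 37°C, 5% CO2) and 3 h test compound exposure, adherent cells were washed with cold PBS, lysed in passive lysis buffer and scraped. One freeze (−80°C)/thaw (37°C) cycle, cleared at 4°C. ATP read by firefly luciferase/D-luciferin luminescence at 560 nm against an ATP standard curve, as nmol/mg BCA protein.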

For data set [9], the system named is Jurkat T cell leukemia cells. Briefly: Cell viability, trypan blue exclusion. The conditions noted are these: Homo sapiens, 48 h, read-out: IC50 cytotoxic effects (viability). In kind it is cell-based.
[10] abbreviates: female, C57Bl/6, mouse, iv, 5 mg/kg.

One may read the IC50 as the concentration that inhibits the measured activity by half. As a reminder, the Cmax is the peak of the concentration-time curve. In general, clearance refers to the volume of plasma or blood freed of the substance per unit of time. Low values mean inefficient removal, high ones efficient removal. Usually half-life stands for how long it takes for the measured level to halve. Lower therefore signals fast loss.

Chain of recombinant human PFKFB3 protein (Q16875 whole entry): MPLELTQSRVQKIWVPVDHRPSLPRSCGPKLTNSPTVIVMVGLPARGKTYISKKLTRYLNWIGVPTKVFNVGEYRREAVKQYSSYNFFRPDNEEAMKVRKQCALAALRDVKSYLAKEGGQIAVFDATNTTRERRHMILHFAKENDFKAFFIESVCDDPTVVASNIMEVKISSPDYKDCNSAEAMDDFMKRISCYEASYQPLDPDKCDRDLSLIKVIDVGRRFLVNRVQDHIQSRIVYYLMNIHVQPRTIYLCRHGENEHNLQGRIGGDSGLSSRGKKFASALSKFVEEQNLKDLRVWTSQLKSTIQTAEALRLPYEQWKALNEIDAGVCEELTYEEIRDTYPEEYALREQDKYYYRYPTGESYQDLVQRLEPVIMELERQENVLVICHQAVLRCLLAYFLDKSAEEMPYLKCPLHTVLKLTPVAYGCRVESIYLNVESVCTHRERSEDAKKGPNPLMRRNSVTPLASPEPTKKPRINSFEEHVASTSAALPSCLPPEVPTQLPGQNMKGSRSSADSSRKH

For `O=C(C=Cc1cccnc1)c1ccncc1` [3PO, 3-(3-pyridinyl)-1-(4-pyridinyl)-2-propen-1-one, reference compound], the “effect on F26BP” value in data set [1] was “reduced”. In addition, the “concentrations that caused cell death” value in data set [2] is > 10 µM. Also, the “cells undergoing early apoptosis (Annexin V+/PI−)” value in data set [3] is given as “increased”. For the same compound, the half-maximal inhibitory concentration (IC50) in data set [4] amounted to 22.9 µM. The AUC0-inf in [5] (IV, C57Bl/6 mice) came to 36 ng/h/mL. Moreover, in [5] (setting [10]), the Cmax was 113 ng/mL, the clearance was determined as 2310 mL/min/kg and the half-life was 18 min. For the same compound, in data set [6], the IC50 was 5.57 µM. The “effect on glucose uptake (14C-2DG)” value in data set [7] is listed as “reduced”. For the same compound, the “effect on intracellular ATP” value in data set [8] is listed as “reduced”. Further, the IC50 in [9] is 7.2 µM.
